Data reported in ChEMBL document CHEMBL1122504, “Heterocyclic Quinones. 4. A new highly cytotoxic drug: 6,7-bis(1-aziridinyl)-5,8-quinazolinedione” (1983).

How the values were obtained:
Salmonella typhimurium [1] = assay: Mutagenesis test was performed at 10 uM concentration in Salmonella Typhimurium TA 98; format: functional, Salmonella enterica subsp. enterica serovar Typhimurium
Method in brief: (§1)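 Salmonella typhimurium his auxotrophs TA98 and TA100 were tested by liquid suspension without metabolic activation. Overnight Oxoid nutrient broth cultures were subcultured, grown 2 h, then exposed to drug for 5 h. Cells were washed, resuspended to A650 2.50, and plated in top agar (0.6% agar, 0.6% NaCl). His+ revertants per plate were counted after 48 h at 37 °C; values are means of three assays.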

Salmonella typhimurium [2] = assay: Mutagenesis test was performed at 0.3 uM concentration in Salmonella Typhimurium TA 98; format: functional, Salmonella enterica subsp. enterica serovar Typhimurium; method in brief: as §1
B16 [3] = assay: Number of survivors of B16 melanocarcinoma cell line on day 5/ number of treated mice at a dose of 1 ip injection of 5 mg/kg on Q01Dx01 treatment schedule; 09/10; format: functional, Mus musculus; details: route intraperitoneal
B16 [4] = assay: Median survival time of […] melanocarcinoma cell line after a dose of 5 mg/kg administered intraperitoneally on Q01Dx01 treatment schedule; format: functional, Mus musculus; details: route intraperitoneal
Method in brief: (§2)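 B16 melanocarcinoma: C57Bl/6 mice implanted sc with cell suspension on day 0; single ip dose in 0.15 M NaCl saline given on day 1. Median survival time was recorded in days, with toxicity taken as survivors on day 5. T/C% = treated MST/control MST × 100; >125% is considered significant.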

Sarcoma-180 [5] = assay: Number of survivors of sarcoma 180 cell line on day 5/ number of treated mice at a dose of 1 ip injection of 20 mg/kg on Q01Dx01 treatment schedule; 10/10; format: functional, Mus musculus; details: route intraperitoneal
L1210 [6] = assay: Number of survivors of L1210 cell line on day 5/ number of treated mice at a dose of 9ip injection of 2.5 mg/kg on Q01Dx09 treatment schedule; 10/10; format: functional, Mus musculus
L1210 [7] = assay: Median survival time of L1210 cell line after a dose of 10 mg/kg administered intraperitoneally on Q01Dx02 treatment schedule; format: functional, Mus musculus; details: route intraperitoneal
Method in brief: (§3)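 L1210 leukaemia: DBA/2 mice inoculated ip with 10^5 cells on day 0, with ip drug in 0.15 M NaCl saline on the stated schedule. The read-out was median survival time in days, with toxicity taken as survivors on day 5. T/C% = treated MST/control MST × 100; >125% is considered significant.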

Salmonella typhimurium [8] = assay: Mutagenesis test was performed at 40 uM concentration in Salmonella Typhimurium TA 100; format: functional, Salmonella enterica subsp. enterica serovar Typhimurium; method in brief: as §1
L1210 [9] = assay: Median survival time of L1210 cell line after a dose of 5 mg/kg administered intraperitoneally on Q01Dx05 treatment schedule; format: functional, Mus musculus; details: route intraperitoneal; method in brief: as §3
B16 [10] = assay: Median survival time of […] melanocarcinoma cell line after a dose of 10 mg/kg administered intraperitoneally on Q01Dx01 treatment schedule; format: functional, Mus musculus; details: route intraperitoneal; method in brief: as §2
P388 [11] = assay: Number of survivors of P388 lymphocytic leukemia cell line on day 5/ number of treated mice at a dose of 5 ip injection of 5 mg/kg on Q01Dx05 treatment schedule; 10/10; format: functional, Mus musculus; details: route intraperitoneal
L1210 [12] = assay: Number of survivors of L1210 cell line on day 5/ number of treated mice at a dose of 2 ip injection of 15 mg/kg on Q01Dx02 treatment schedule; 10/10; format: functional, Mus musculus; details: route intraperitoneal
P388 [13] = assay: Median survival time of P388 lymphocytic leukemia cell line after a dose of 10 mg/kg administered perorally on Q01Dx07 treatment schedule; format: functional, Mus musculus; details: route oral
Method in brief: (§4)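 P388 leukaemia: DBA/2 mice inoculated with 10^6 cells on day 0; treatment began day 1 at the stated route and schedule. Drug was dissolved in 0.15 M NaCl saline. The read-out was median survival time (MST, days), with toxicity taken as survivors on day 5. T/C% = treated MST/control MST × 100; ≥125% is considered significant.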

L1210 [14] = assay: Number of survivors of L1210 cell line on day 5/ number of treated mice at a dose of 5ip injection of 5 mg/kg on Q01Dx05 treatment schedule; 10/10; format: functional, Mus musculus
P388 [15] = assay: Number of survivors of P388 lymphocytic leukemia cell line on day 5/ number of treated mice at a dose of 1 i.v. injection of 15 mg/kg on Q01Dx01 treatment schedule; 5/10; format: functional, Mus musculus; details: route intravenous
P388 [16] = assay: Median survival time of P388 lymphocytic leukemia cell line after a dose of 5 mg/kg administered intraperitoneally on Q01Dx05 treatment schedule; format: functional, Mus musculus; details: route intraperitoneal; method in brief: as §4
Salmonella typhimurium [17] = assay: Mutagenesis test was performed at 4 uM concentration in Salmonella Typhimurium TA 100; format: functional, Salmonella enterica subsp. enterica serovar Typhimurium; method in brief: as §1
P388 [18] = assay: Number of survivors of P388 lymphocytic leukemia cell line on day 5/ number of treated mice at a dose of 1 i.p. injection of 20 mg/kg on Q01Dx01 treatment schedule; 10/10; format: functional, Mus musculus; details: route intraperitoneal
P388 [19] = assay: Median survival time of P388 lymphocytic leukemia cell line after a dose of 20 mg/kg administered intraperitoneally on Q01Dx01 treatment schedule; format: functional, Mus musculus; details: route intraperitoneal; method in brief: as §4
L1210 [20] = assay: MST of treated animal over control when administered at a dose of 5 mg/kg intraperitoneally on Q01Dx05 treatment schedule in L1210 cell lines; format: functional, Mus musculus; details: route intraperitoneal; method in brief: as §3
B16 [21] = assay: MST of treated animal over control when administered at a dose of 5 mg/kg intraperitoneally on Q01Dx01 treatment schedule in B16 melanocarcinoma cell lines; format: functional, Mus musculus; details: route intraperitoneal; method in brief: as §2
P388 [22] = assay: Median survival time of P388 lymphocytic leukemia cell line after a dose of 2.5 mg/kg administered intraperitoneally on Q01Dx09 treatment schedule; format: functional, Mus musculus; details: route intraperitoneal; method in brief: as §4
Salmonella typhimurium [23] = assay: Mutagenesis test was performed at 20 uM concentration in Salmonella Typhimurium TA 100; format: functional, Salmonella enterica subsp. enterica serovar Typhimurium; method in brief: as §1
P388 [24] = assay: Number of survivors of P388 lymphocytic leukemia cell line on day 5/ number of treated mice at a dose of 9 ip injection of 5 mg/kg on Q01Dx09 treatment schedule; 10/10; format: functional, Mus musculus; details: route intraperitoneal
Salmonella typhimurium [25] = assay: Mutagenesis test was performed at 60 uM concentration in Salmonella Typhimurium TA 100; format: functional, Salmonella enterica subsp. enterica serovar Typhimurium; method in brief: as §1
L1210 [26] = assay: MST of treated animal over control when administered at a dose of 10 mg/kg intraperitoneally on Q01Dx05 treatment schedule in L1210 cell lines; format: functional, Mus musculus; details: route intraperitoneal; method in brief: as §3
P388 [27] = assay: MST of treated animal over control when administered at a dose of 20 mg/kg perorally on Q01Dx07 treatment schedule; format: functional, Mus musculus; details: route oral; method in brief: as §4
Sarcoma-180 [28] = assay: Median survival time of sarcoma 180 cell line after a dose of 10 mg/kg administered intraperitoneally on Q01Dx01 treatment schedule; format: functional, Mus musculus; details: route intraperitoneal
Method in brief: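 Sarcoma 180 was inoculated ip in Swiss mice (10^6 cells, day 0), and drug was given ip in 0.15 M NaCl saline. Median survival time was recorded in days; antitumor activity was expressed as treated MST over control MST ×100, significant above 125%.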

B16 [29] = assay: MST of treated animal over control when administered at a dose of 10 mg/kg intraperitoneally on Q01Dx01 treatment schedule in B16 melanocarcinoma cell lines; format: functional, Mus musculus; details: route intraperitoneal; method in brief: as §2
P388 [30] = assay: Median survival time of P388 lymphocytic leukemia cell line after a dose of 15 mg/kg administered intravenously on Q01Dx01 treatment schedule; format: functional, Mus musculus; details: route intravenous; method in brief: as §4
P388 [31] = assay: Number of survivors of P388 lymphocytic leukemia cell line on day 5/ number of treated mice at a dose of 1 i.p. injection of 10 mg/kg on Q01Dx01 treatment schedule; 10/10; format: functional, Mus musculus; details: route intraperitoneal
P388 [32] = assay: Median survival time of P388 lymphocytic leukemia cell line after a dose of 10 mg/kg administered intraperitoneally on Q01Dx01 treatment schedule; format: functional, Mus musculus; details: route intraperitoneal; method in brief: as §4

O=C1C(N2CC2)=C(N2CC2)C(=O)c2ncncc21
Revertants/plate (Salmonella typhimurium [1]): 89 | Revertants/plate (Salmonella typhimurium [2]): 84 | Toxicity Survivors (B16 [3]): 9 | MST (B16 [4]): 15.7 days | Toxicity Survivors (Sarcoma-180 [5]): 10 | Toxicity Survivors (L1210 [6]): 10 | MST (L1210 [7]): 9 days | Revertants/plate (Salmonella typhimurium [8]): 461 | MST (L1210 [9]): 9.1 days | MST (B16 [10]): 20.8 days | Toxicity Survivors (P388 [11]): 10 | Toxicity Survivors (L1210 [12]): 10 | MST (P388 [13]): 7.6 days | Toxicity Survivors (L1210 [14]): 10 | Toxicity Survivors (P388 [15]): 5 | MST (P388 [16]): 10.4 days | Revertants/plate (Salmonella typhimurium [17]): 87 | Toxicity Survivors (P388 [18]): 10 | MST (P388 [19]): 9.5 days | T/C (L1210 [20]): 108% | T/C (B16 [21]): 126% | MST (P388 [22]): 10.4 days | Revertants/plate (Salmonella typhimurium [23]): 108 | Toxicity Survivors (P388 [24]): 10 | Revertants/plate (Salmonella typhimurium [25]): 501 | T/C (L1210 [26]): 69% | T/C (P388 [27]): 105% | MST (Sarcoma-180 [28]): 18.3 days | T/C (B16 [29]): 91% | MST (P388 [30]): 10.4 days | Toxicity Survivors (P388 [31]): 10 | MST (P388 [32]): 9.5 days
